Source: ChEMBL document CHEMBL3576808, “Phylum-specific regulation of resistomycin production in a Streptomyces sp. via microbial coculture” (J Nat Prod, 2015)
Values after ≈ are worked out from the molar mass of the structure shown. Active and inactive are the calls of the source. The rule behind the calls is not given here.

How the values were obtained:
Yersinia pestis = assay: Antimicrobial activity against Yersinia pestis A1122 assessed as inhibition of microbial growth at 50 ug/ml; assay type: functional, organism-based
Xanthomonas axonopodis = assay: Antimicrobial activity against Xanthomonas axonopodis ATCC 8718 assessed as inhibition of microbial growth at 50 ug/ml; assay type: functional, organism-based
Procedure, shortened: (§1)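 Single-dose growth-inhibition test at 50 μg/mL. Stock culture (50 μL) went into 10 mL tryptic soy broth and was shaken overnight at 37 °C; X. axonopodis was grown at 30 °C instead. OD was read at 625 nm and cells were adjusted to about 5 × 10^5 CFU per 100 μL well. Compound was added to a 100 μL final volume and plates were incubated overnight.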

[1] = tested on: Burkholderia vietnamiensis; assay: Antimicrobial activity against Burkholderia vietnamiensis ATCC BAA-248 assessed as inhibition of microbial growth at 50 ug/ml; assay type: functional; procedure, shortened: as §1
[2] = Retention time of the compound by HPLC method; assay type: physicochemical
[3] = tested on: Mycobacterium tuberculosis; assay: Antimicrobial activity against Mycobacterium tuberculosis H37Rv assessed as inhibition of microbial growth at 50 ug/ml; assay type: functional, organism-based
Escherichia coli = assay: Antimicrobial activity against Escherichia coli ATCC 25922 assessed as inhibition of microbial growth at 50 ug/ml; assay type: functional, organism-based; procedure, shortened: as §1
Brucella neotomae = assay: Antimicrobial activity against Brucella neotomae ATCC 23459 assessed as inhibition of microbial growth at 50 ug/ml; assay type: functional; procedure, shortened: as §1
Firmicutes = assay: Antimicrobial activity against Firmicutes K940; assay type: functional; conditions: Bacillota
Procedure, shortened: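 Growth-inhibition assay against the inducing Actinobacteria (E906) and Firmicutes (K940) coculture isolates. Dose-response testing gave the MIC values. Bacteria were grown overnight in tryptic soy broth with shaking and read by OD at 625 nm. Wells were adjusted to about 5 × 10^5 CFU per 100 μL, compound was added to a 100 μL final volume, and plates were incubated overnight.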

Enterococcus faecalis = assay: Antimicrobial activity against Enterococcus faecalis ATCC 29212 assessed as inhibition of microbial growth at 50 ug/ml; assay type: functional, organism-based
Pseudomonas aeruginosa = assay: Antimicrobial activity against Pseudomonas aeruginosa ATCC 27853 assessed as inhibition of microbial growth at 50 ug/ml; assay type: functional, organism-based; procedure, shortened: as §1

Cc1cc(O)c2c3c4c(cc(O)c13)C(C)(C)C(=O)c1c(O)cc(O)c(c1-4)C2=O [HELIOMYCIN]
inhibition (Yersinia pestis): inactive
inhibition (Xanthomonas axonopodis): inactive
inhibition [1]: inactive
Retention_time [2]: 17.9 min
inhibition [3]: inactive
inhibition (Escherichia coli): inactive
inhibition (Brucella neotomae): inactive
MIC (Firmicutes): 0.25 µg/mL (≈ 0.664 µM)
inhibition (Enterococcus faecalis): inactive
inhibition (Pseudomonas aeruginosa): inactive
